Measured values pooled from the literature.
PLEKHA3: PLEKHA3 (Homo sapiens, UniProt Q9HB20)
ADRA2C: Alpha-2C adrenergic receptor (ADRA2C, Homo sapiens, UniProt P18825)
Fibroblast growth factor 14: Fibroblast growth factor 14 (Homo sapiens, UniProt Q92915)

| Compound | target | test | quantity | result |
| --- | --- | --- | --- | --- |
| COc1ccc(C(=O)CC(SCc2ccc(Cl)cc2)C(=O)O)cc1 (stereo not drawn) | PLEKHA3 | ligand displacement, FP | Ki | 13.2 µM |
| Cc1cc(Oc2ncccc2CN2CCN(c3ccc([N+](=O)[O-])cc3Cl)CC2)ccc1-c1c(C)c(=O)[nH]c(=O)n1C | ADRA2C | ligand displacement, radioligand | Ki | 0.623 µM |
| CCOc1ccc(C(=O)CC(SCc2ccc(Cl)cc2)C(=O)O)cc1OCC (stereo not drawn) | PLEKHA3 | ligand displacement, FP | Ki | 6.81 µM |
| CCOC(=O)c1cccc(NC(=O)Cn2cc(CO)c3ccccc32)c1 | Fibroblast growth factor 14 | binding, SPR | Kd | 0.293 µM |
| Cc1cc(Oc2ncccc2CN2CCN(c3ccccc3C#N)CC2)ccc1-c1c(C)c(=O)[nH]c(=O)n1C | ADRA2C | ligand displacement, radioligand | Ki | 0.0563 µM |
| Cn1cc(-c2ccnc3ccccc23)c(-c2ccccn2)n1 | Mitogen-activated protein kinase 14 (MAPK14, Homo sapiens, UniProt Q16539) | enzyme activity, inhibitor, ADP detection | IC50 | 9.4 µM |
| CC(=O)Nc1ccc(S(=O)(=O)N2CCN(CC(O)COc3ccc4ccccc4c3)CC2)cc1 (stereo not drawn) | Fibroblast growth factor 14 | binding, SPR | Kd | 8.53 µM |
| Cc1cc(Oc2ncccc2CN2CCN(c3ccc([N+](=O)[O-])cc3C(F)(F)F)CC2)ccc1-c1c(C)c(=O)[nH]c(=O)n1C | ADRA2C | ligand displacement, radioligand | Ki | 0.401 µM |
| CCOc1ccc(C(=O)CC(SCc2ccc(F)cc2)C(=O)O)cc1 (stereo not drawn) | PLEKHA3 | ligand displacement, FP | Ki | 13.8 µM |
| COc1nc(-c2cccc(-c3ccccc3)c2C)ccc1CNCCNC(=O)CCCCCCCCCCC(=O)N1CCN(CCNC(=O)c2cc3c(=O)n4cccc(C)c4nc3n(CCc3cccs3)c2=N)CC1 | Programmed cell death 1 ligand 1 (Cd274, Mus musculus, UniProt Q9EP73) | binding, BLI | Kd | 0.625 µM |
| O=C(O)c1cc(-c2ccc(-c3cc[nH]n3)cc2)c2ccc(-c3ccc(C(F)(F)F)cc3)cc2c1 | ADRA2C | cell-free assay, radioligand | Ki | 6.5 µM |
| Cc1cc(Oc2ncccc2CN2CCN(c3cccc4ccccc34)CC2)ccc1-c1c(C)c(=O)[nH]c(=O)n1C | ADRA2C | ligand displacement, radioligand | Ki | 0.0143 µM |
| CCOc1ccc(C(=O)CC(SCc2cccc(Br)c2)C(=O)O)cc1 (stereo not drawn) | PLEKHA3 | ligand displacement, FP | Ki | 6.03 µM |
| Cc1cc(Oc2ncccc2CN2CCN(Cc3ccc(F)cc3)CC2)ccc1-c1c(C)c(=O)[nH]c(=O)n1C | ADRA2C | ligand displacement, radioligand | Ki | 0.206 µM |
| C[C@H](Cc1ccc(O)c(O)c1)[C@@H](C)Cc1ccc(O)c(O)c1 | pyrD (Pseudomonas aeruginosa, UniProt Q9HZF8) | binding, ITC | Kd | 7.5 µM |
